Data: ChEMBL document CHEMBL1250445, “Fluorogenic probes for monitoring peptide binding to class II MHC proteins in living cells” (Nat Chem Biol, 2007)
pIC50: −log10 of the molar value. The source made the active and inactive calls. The calls are words filed in the database; no cut-off is given here. *1 amine or outer side, *2 acyl side, *3 side chain or, on linkers, in order; H or OH if unused. Where a SMILES comes first, the peptide text is derived from it. [ ]: non-standard residue; d: D form. The star is where a group is joined. X1 = CN(C)c1ccc2c(c1)C(=O)N(C[C@H](N[*:1])C(=O)[*:2])C2=O; X2 = CN(C)c1ccc2cc(C(=O)O)c(C(=O)*)cc2c1; X3 = CN(C)c1ccc(CC(=O)*)c(C(=O)O)c1; Dap = NC[C@H](N)C(=O)O

Key:
Format in all cases: cell-based
[1] = target: T1, HLA class II histocompatibility antigen, DRB1-15 beta chain (Homo sapiens, UniProt P01903+P01911, A100R/D57E/F55L/F60I/F76Y/I96L/L162R/M171V/P40L/Q125E/R42F/V115G/Y59C); assay: Displacement of biotin-HA from recombinant soluble HLA-DR1 expressed in […] by ELISA
[2] = target: HLA class II histocompatibility antigen, DRB1-15 beta chain (Homo sapiens) (UniProt P01911); assay: Activation of HLA-DR1 positive B cells assessed as IL2 secretion
Outline: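 HLA-DR1-positive B cells were pulsed with peptide and used as antigen-presenting cells for the HLA-DR1-restricted, HA-specific HA1.7 T cell hybridoma. Activation was read as IL-2 secretion in a thymidine incorporation bioassay, in c.p.m. Triplicate measurements, with SD shown.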

[3] = target: HLA class II histocompatibility antigen, DRB1-15 beta chain (Homo sapiens) (UniProt P01911); assay: Binding affinity to recombinant soluble HLA-DR1 expressed in […] assessed as fluorescence lifetime by fluorescence lifetime imaging microscopy
[4] = target: HLA class II histocompatibility antigen, DRB1-15 beta chain (Homo sapiens) (UniProt P01911); assay: Binding affinity to recombinant soluble HLA-DR1 expressed in […] assessed as relative fluorescence intensity by fluorescence spectral assay
[5] = target: T1, HLA class II histocompatibility antigen, DRB1-15 beta chain; assay: Displacement of biotin-HA from recombinant soluble HLA-DR1 expressed in human T2 cells at acidic pH by ELISA
[6] = target: HLA class II histocompatibility antigen, DRB1-15 beta chain (Homo sapiens) (UniProt P01911); assay: Binding affinity to recombinant soluble HLA-DR1 expressed in human T2 cells assessed as increase in fluorescence lifetime at 1 uM by fluorescence lifetime imaging microscopy

CN(C)c1ccc2c(c1)C(=O)N(C[C@H](NC(=O)OCC1c3ccccc3-c3ccccc31)C(=O)O)C2=O
pIC50 [1]: < 6.00

CC(C)C[C@H](NC(=O)[C@H](CCCCN)NC(=O)[C@H](CC(C)C)NC(=O)[C@@H](NC(=O)[C@H](CC(N)=O)NC(=O)[C@H](CCC(N)=O)NC(=O)[C@H](CCCCN)NC(=O)[C@@H](NC(=O)[C@H](Cc1ccc(O)cc1)NC(=O)[C@H](CCCCN)NC(=O)[C@@H]1CCCN1C(=O)[C@@H](N)CN1C(=O)c2ccc(N(C)C)cc2C1=O)C(C)C)[C@@H](C)O)C(=O)N[C@@H](C)C(=O)N[C@H](C(=O)O)[C@@H](C)O
Activity [2]: Active | Time [3]: 0.6 nanoseconds | Activity [4]: 578 cps/nM

CSCC[C@H](NC(=O)[C@H](CO)NC(=O)[C@H](CCCNC(=N)N)NC(=O)[C@H](CNC(=O)c1cc2cc(N(C)C)ccc2cc1C(=O)O)NC(C)=O)C(=O)N[C@@H](C)C(=O)N[C@@H](C)C(=O)N[C@@H](C)C(=O)N[C@@H](C)C(=O)N[C@@H](CC(C)C)C(=O)O (Ac-[Dap](X2)RSMAAAAL-OH)
pIC50 [5]: 7.57

CSCC[C@H](NC(=O)[C@H](CO)NC(=O)[C@H](CCCN=C(N)N)NC(=O)[C@H](CNC(=O)Cc1ccc(N(C)C)cc1C(=O)O)NC(C)=O)C(=O)N[C@@H](C)C(=O)N[C@@H](C)C(=O)N[C@@H](C)C(=O)N[C@@H](C)C(=O)N[C@@H](CC(C)C)C(=O)O (Ac-[Dap](X3)RSMAAAAL-OH)
pIC50 [5]: 7.55

C[C@@H](O)[C@H](NC(=O)[C@H](CCC(=O)O)NC(=O)[C@@H](N)CN1C(=O)c2ccc(N(C)C)cc2C1=O)C(=O)N[C@@H](CC(=O)O)C(=O)N[C@@H](CCCCN)C(=O)N[C@@H](CC(=O)O)C(=O)N[C@@H](CCCCN)C(=O)N[C@@H](CO)C(=O)N[C@@H](CCCN=C(N)N)C(=O)O (H-[X1]ETDKDKSR-OH)
pIC50 [1]: < 5.00

CSCC[C@H](NC(=O)[C@H](CO)NC(=O)[C@H](CCCNC(=N)N)NC(=O)[C@@H](N)CN1C(=O)c2ccc(N(C)C)cc2C1=O)C(=O)N[C@@H](C)C(=O)N[C@@H](C)C(=O)N[C@@H](C)C(=O)N[C@@H](C)C(=O)N[C@@H](CC(C)C)C(=O)O (H-[X1]RSMAAAAL-OH)
pIC50 [1]: 8.40 | Activity [6]: Active | Time [3]: 0.82 nanoseconds | pIC50 [5]: 8.40 | Activity [4]: 599 cps/nM
